Compound activity from PubChem.
T cruzi growth-1 – T. cruzi intracellular proliferation inhibitors, primary screen, cell-based, beta-gal Tulahuen parasites, NIH3T3 host, luminescence. inhibition, % at 8.34 µM. 5.9% of 77,000 active. T. cruzi beta-gal in NIH3T3, GalScreen luminescence, 90 h;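 active means mean inhibition above about 93%, with at least 55% of replicates each passing it, limit read from the data, passing the limit was not always enough; inconclusive means only one of those two conditions holds; inactive means neither condition holds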
IDH1 mut inh – inhibitors of IDH1 R132H reductase, primary screen, biochemical, plate reader, single point; inhibition, % at 10 µM; Isocitrate dehydrogenase [NADP] cytoplasmic (Homo sapiens), O75874; diaphorase/resazurin fluorescence, 60 min; 0.18% of 70,000 active; in the data active means inhibition above about 34%; inconclusive means no clear call, values can overlap the other calls; inactive means below about 11%
Target sequence (O75874 whole entry R132H): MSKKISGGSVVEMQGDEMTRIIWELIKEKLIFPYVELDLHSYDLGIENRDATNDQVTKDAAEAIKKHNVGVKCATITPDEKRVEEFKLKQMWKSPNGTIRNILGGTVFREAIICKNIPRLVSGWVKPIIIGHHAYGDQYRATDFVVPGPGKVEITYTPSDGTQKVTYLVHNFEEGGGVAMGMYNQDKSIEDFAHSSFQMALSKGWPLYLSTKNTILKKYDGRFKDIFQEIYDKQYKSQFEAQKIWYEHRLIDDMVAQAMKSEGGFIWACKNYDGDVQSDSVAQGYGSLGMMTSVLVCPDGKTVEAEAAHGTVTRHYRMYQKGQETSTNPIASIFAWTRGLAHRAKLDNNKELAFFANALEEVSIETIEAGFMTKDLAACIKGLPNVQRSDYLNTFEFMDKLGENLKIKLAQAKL
KDM4C inh – inhibitors of GASC-1 (KDM4C) histone demethylase, primary screen, biochemical, single concentration HTS. GST-KDM4C 2-372, H3K9me3 peptide, LANCE TR-FRET. AID 720574, 2013. 0.15% of 96,000 active. inhibition, % at 12.5 µM;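 active means mean replicate inhibition above about 25%, with at least 55% of replicates also reaching it, limit read from the data, passing the limit was not always enough; inconclusive means only one of those two conditions met; inactive means neither condition met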
Target sequence (Q9H3R0 2-372 limits assumed): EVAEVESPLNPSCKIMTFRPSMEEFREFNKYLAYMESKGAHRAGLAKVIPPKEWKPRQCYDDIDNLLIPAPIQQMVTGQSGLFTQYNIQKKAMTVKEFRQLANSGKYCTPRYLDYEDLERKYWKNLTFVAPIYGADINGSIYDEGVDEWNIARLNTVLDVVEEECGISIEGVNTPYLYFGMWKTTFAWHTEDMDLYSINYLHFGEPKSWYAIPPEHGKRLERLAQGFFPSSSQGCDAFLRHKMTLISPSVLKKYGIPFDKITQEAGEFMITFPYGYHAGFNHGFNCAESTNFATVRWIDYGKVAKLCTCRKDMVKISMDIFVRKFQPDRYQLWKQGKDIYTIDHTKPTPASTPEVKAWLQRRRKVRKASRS
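System: N-terminal GST-fused human GASC-1 (KDM4C) fragment, residues 2-372; amount: enzyme final amount 10 nM; incubation: reaction 30 min RT, detection step 1 h RT; medium: HEPES buffer, pH 7.5, plus ascorbate; technique: LANCE TR-FRET, Eu antibody, ULight-streptavidin, EDTA, ex 340 nm, em 618/671 nm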
T cruzi growth-2 – T. cruzi intracellular proliferation inhibitors, confirmation, cell-based, NIH3T3 host, beta-gal parasite, luminescence, cherry-pick; shares compounds with T cruzi growth-1; T. cruzi beta-gal in NIH3T3, GalScreen luminescence, 90 h; inhibition, % at 8.35 µM; 72% of 5,600 active;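 active means mean replicate inhibition above about 95% and at least 55% of replicates individually reaching it, limit read from the data; inconclusive means only one of the two criteria is met; inactive means neither criterion is met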
T cruzi growth-3 – inhibitors of intracellular T. cruzi replication, confirmation, NIH3T3 host cells, beta-gal parasites, cherry-pick, set 2. shares compounds with T cruzi growth-1. T. cruzi beta-gal in NIH3T3, GalScreen luminescence, 90 h. inhibition, % at 2.09 µM. 21% of 5,600 active. AID 651740, 2012;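 active means mean inhibition above about 95%, with at least 55% of replicates also reaching it, limit read from the data; inconclusive means meets just one of the two conditions; inactive means meets neither condition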
NIH3T3 tox – cytotoxicity in mouse NIH/3T3 fibroblasts, confirmation, cytotoxicity control for T. cruzi proliferation inhibitor project, cell-based, cherry-pick, single point | shares compounds with T cruzi growth-1 | 14% of 5,600 active | NIH/3T3 viability, CellTiter-Glo ATP luminescence, 90 h | AID 651742, 2012 | cytotoxicity (signal decrease), % at 8.35 µM;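 active means mean signal decrease across replicates above about 35% based on untreated-well scatter, with enough replicates individually passing, limit read from the data; inconclusive means no rule stated though some were filed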
NIH3T3 tox 2 – NIH/3T3 fibroblast cytotoxicity, confirmation, cytotoxicity control, cell-based, cherry-pick, single point, set 2; 56% of 5,600 active; AID 651744, 2012; inhibition, % at 24.9 µM; shares compounds with T cruzi growth-1; NIH/3T3 viability, CellTiter-Glo ATP luminescence, 90 h;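 active means mean loss of cell viability signal at or above a set limit, and enough replicates individually reaching it; inconclusive means meets only the mean limit or only the replicate share; inactive means meets neither condition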
Of the large screens only hits and unclear results are named; the others gave an inactive call (follow-up assays come after a bar, where shown). The sample as a whole holds a higher share of hits than the screen did.

Cc1ccc(S(=O)(=O)NCC(=O)Nc2ccc(Br)cc2F)cc1	none (no result: T cruzi growth-1, KDM4C inh)
Cc1cc(C(=O)CSc2nnnn2-c2ccccc2)c(C)n1-c1cc(F)ccc1F	none (no result: T cruzi growth-1, KDM4C inh)
C[C@H](CO)N1C[C@H](C)[C@H](CN(C)S(=O)(=O)c2ccccc2)OCCCC[C@H](C)Oc2ccc(NC(=O)Cc3ccccc3)cc2C1=O	none (no result: T cruzi growth-1)
COc1cccc(-c2ccc([C@H]3[C@@H](CO)N4CCCCN(CC5CCOCC5)C[C@H]34)cc2)c1	T cruzi growth-1 107 (no result: IDH1 mut inh, KDM4C inh) | T cruzi growth-2 107 | T cruzi growth-3 inactive | NIH3T3 tox inactive | NIH3T3 tox 2 97
N#Cc1cccc(-c2ccc([C@H]3[C@H](CO)N4CCCCN(S(=O)(=O)c5ccccc5)C[C@@H]34)cc2)c1	none (no result: IDH1 mut inh)
COc1cccc(NC(=O)N2[C@@H](CO)[C@H](c3ccccc3)[C@@H]2CNC(C)C)c1	T cruzi growth-1 102 (no result: IDH1 mut inh) | T cruzi growth-2 101 | T cruzi growth-3 inactive | NIH3T3 tox inactive | NIH3T3 tox 2 inactive
C[C@@H]1CN([C@@H](C)CO)C(=O)c2cc(NC(=O)Cc3ccccc3)ccc2O[C@H]1CN(C)Cc1ccc(Oc2ccccc2)cc1	none (no result: IDH1 mut inh)
C[C@@H]1CN([C@H](C)CO)S(=O)(=O)c2ccc(Br)cc2O[C@@H]1CN(C)S(=O)(=O)c1ccccc1	none (no result: T cruzi growth-1)
CO[C@H](CN(C)S(=O)(=O)c1cccc(Cl)c1)[C@@H](C)CN([C@H](C)CO)S(=O)(=O)c1ccc(Cl)cc1	none
CCCN(C)C[C@@H]1OCCCC[C@H](C)Oc2ccc(NC(=O)NC3CCCCC3)cc2C(=O)N([C@@H](C)CO)C[C@@H]1C	none
O=C(O)Cc1ccc(NC(=O)CN2C(=O)c3ccccc3C2=O)cc1	none (no result: T cruzi growth-1, KDM4C inh)
O=C(c1cccc(F)c1)N1CC2(C1)[C@H](c1ccccc1)[C@H](CO)N2C(=O)C1CCC1	none (no result: T cruzi growth-1, IDH1 mut inh)
Cc1ccc(S(=O)(=O)Nc2ccc3c(c2)C(=O)N([C@@H](C)CO)C[C@@H](C)[C@H](CN(C)C(=O)Nc2ccc(C(F)(F)F)cc2)OCCCC[C@@H](C)O3)cc1	T cruzi growth-1 99.9 | T cruzi growth-2 102.1 | T cruzi growth-3 112.7 | NIH3T3 tox inactive | NIH3T3 tox 2 36.3
CC1=CCC(C(C)(C)O[C@@H]2O[C@H](CO[C@@H]3O[C@H](COC(=O)c4cc(O)c(O)c(O)c4)[C@@H](O)[C@H](O)[C@H]3O)[C@@H](O)[C@H](O)[C@H]2O)CC1 (stereo partly specified)	none (no result: T cruzi growth-1, KDM4C inh)
Cc1cc(C(F)(F)F)nn1CCCNC(=O)c1cc(-c2ccccc2)nc2ccccc12	none (no result: T cruzi growth-1, KDM4C inh)
COc1cc(CN2CC3(CCN(S(=O)(=O)c4cccc(F)c4)CC3)c3c([nH]c4cc(OC)ccc34)[C@H]2CO)cc(OC)c1	none (no result: T cruzi growth-1, IDH1 mut inh)
C[C@@H]1CN([C@@H](C)CO)S(=O)(=O)c2ccc(-c3ccncc3)cc2O[C@@H]1CN(C)C(=O)c1ccc2c(c1)OCO2	none
COc1ccc(NC(=O)Nc2ccc3c(c2)C(=O)N([C@H](C)CO)C[C@H](C)[C@@H](CN(C)S(=O)(=O)c2ccc(F)cc2)OCCCC[C@H](C)O3)cc1	T cruzi growth-1 113 | T cruzi growth-2 110 | T cruzi growth-3 inactive | NIH3T3 tox inactive | NIH3T3 tox 2 inactive
COc1cc(NC(=O)COc2ccc(Cl)cc2)c(C(=O)O)cc1OC	none (no result: T cruzi growth-1, KDM4C inh)
C[C@H]1CCCCO[C@@H](CN(C)C(=O)C2CCCCC2)[C@@H](C)CN([C@@H](C)CO)C(=O)c2cc(NC(=O)Nc3ccc(F)cc3)ccc2O1	T cruzi growth-1 inconclusive (no result: IDH1 mut inh) | T cruzi growth-2 111 | T cruzi growth-3 inactive | NIH3T3 tox inactive | NIH3T3 tox 2 inactive
C/C=C/c1ccc([C@H]2[C@@H](CO)N3CCCCN(S(=O)(=O)c4cccc(C)c4)C[C@@H]23)cc1	T cruzi growth-1 110.6 (no result: IDH1 mut inh) | T cruzi growth-2 112.4 | T cruzi growth-3 inactive | NIH3T3 tox inactive | NIH3T3 tox 2 80.0
COc1ccc(C#Cc2ccc3c(c2)O[C@H](CN(C)S(=O)(=O)c2ccccc2F)[C@H](C)CN([C@H](C)CO)S3(=O)=O)cc1	T cruzi growth-1 124 | T cruzi growth-2 109 | T cruzi growth-3 107 | NIH3T3 tox inactive | NIH3T3 tox 2 33
C[C@@H]1CN([C@@H](C)CO)C(=O)c2cccc(NC(=O)Nc3ccc(C(F)(F)F)cc3)c2O[C@H]1CN(C)S(=O)(=O)c1cccs1	T cruzi growth-1 99 | T cruzi growth-2 101 | T cruzi growth-3 inactive | NIH3T3 tox inactive | NIH3T3 tox 2 39
C[C@@H]1CN([C@H](C)CO)C(=O)c2cc(NC(=O)Cc3ccccc3)ccc2O[C@@H]1CN(C)Cc1ccc(-c2ccccc2)cc1	T cruzi growth-1 113.5 | T cruzi growth-2 113.1 | T cruzi growth-3 inactive | NIH3T3 tox inactive | NIH3T3 tox 2 77.8
Cc1cccc(NC(=O)CSc2nnc(-c3cccs3)n2-c2ccccc2)c1	none (no result: T cruzi growth-1, KDM4C inh)
Cc1ccc(NC(=O)COc2ccccc2Cl)c([N+](=O)[O-])c1	none (no result: T cruzi growth-1, KDM4C inh)
C[C@H](CO)N1C[C@H](C)[C@H](CN(C)C(=O)Nc2ccc(C(F)(F)F)cc2)OCCCC[C@H](C)Oc2ccc(NC(=O)c3ccccc3)cc2C1=O	T cruzi growth-1 inconclusive (no result: IDH1 mut inh) | T cruzi growth-2 105.8 | T cruzi growth-3 108.6 | NIH3T3 tox inactive | NIH3T3 tox 2 inactive
COCC#Cc1ccc([C@H]2[C@H]3CN(S(=O)(=O)c4ccccc4C)CCCCN3[C@H]2CO)cc1	none (no result: IDH1 mut inh)
CN1c2ccc(-c3ccc(C#N)cc3)cc2[C@@H]2[C@@H](CCN2C(=O)CC2CC2)[C@@H]1CO	T cruzi growth-1 inconclusive (no result: IDH1 mut inh) | T cruzi growth-2 100 | T cruzi growth-3 inconclusive | NIH3T3 tox 47 | NIH3T3 tox 2 80
C[C@@H]1CN([C@H](C)CO)C(=O)c2cc(NC(=O)Cc3ccccc3)ccc2O[C@@H](C)CCCCO[C@@H]1CN(C)Cc1ccc2c(c1)OCO2	T cruzi growth-1 99.8 (no result: IDH1 mut inh) | T cruzi growth-2 104.8 | T cruzi growth-3 inactive | NIH3T3 tox inactive | NIH3T3 tox 2 102.3
Cc1ccc(OCC(=O)Nc2cccc3ncccc23)c(C)c1	none (no result: T cruzi growth-1, KDM4C inh)
CCCC#Cc1ccc([C@@H]2[C@H]3CN(S(=O)(=O)CC)CCCCN3[C@H]2CO)cc1	none (no result: IDH1 mut inh)
COc1cccc(-c2ccc([C@@H]3[C@H]4CN(CC5CC5)CCCCN4[C@H]3CO)cc2)c1	none (no result: IDH1 mut inh)
C[C@@H]1CN([C@H](C)CO)C(=O)Cc2cc(NC(=O)C3CC3)ccc2O[C@H]1CN(C)Cc1ccc(-c2ccccc2)cc1	none
CN1c2ccc(-c3cccc(C#N)c3)cc2[C@H]2[C@H](CCN2C(=O)C2CC2)[C@H]1CO	none (no result: T cruzi growth-1, IDH1 mut inh)
